The values below come from PMC4096303 (Journal of the American Chemical Society, 2013).

Series [1] is described as follows: Solution speciation studies of Zn. It is filed as binding. To be noted: pH 7.4, based on concentration of unchelated Zn(II). The essentials: (§1)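 Ligand and metal chloride mixed at M(II):L = 1:2: CuCl2 25 µM, or ZnCl2 50 or 250 µM depending on ligand. Titrated with small HCl aliquots, recording at least 30 UV–vis spectra over pH 2–9. Stability constants fitted from the spectra; speciation diagrams modelled to give metal-free Cu(II) or Zn(II) at pH 7.4.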

The nature of series [2]: Parallel Artificial Membrane Permeability Assay adapted for BBB. To be noted: PAMPA-BBB, 25 µM, pH 7.4, 4 h, ambient temperature. The class given is in vitro ADME. A digest of the protocol:
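Test compound diluted in Prisma HT buffer, pH 7.4, to 25 µM final (1% DMSO) in donor wells, 11–12 replicates per compound. Acceptor PVDF filter coated with BBB-1 lipid; brain sink buffer in acceptor wells. Sandwich held 4 h at ambient temperature, unstirred. Absorbance read on a plate reader; −logPe averaged by software.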
In general terms: PAMPA measures passive passage across an artificial lipid membrane.

A short description of series [3]: Solution speciation studies of Cu. The class given is binding. To be noted: pH 7.4, based on concentration of unchelated Cu(II). A digest of the protocol:
as §1

Series [4] has as its system preformed aggregates of Aβ and metal–Aβ. The series can be described thus: Aβ disaggregation experiment. To be noted: aggregates preformed 24 h, compound 50 µM, gel/TEM. It is filed as biochemical. The essentials: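 Aβ40 or Aβ42 (25 µM) in Chelex-treated HEPES/NaCl buffer, pH 6.6 for Cu(II) or 7.4 for Zn(II), with or without CuCl2 or ZnCl2 (25 µM). Aggregated 24 h at 37 °C with agitation. Test compound then added (50 µM) and incubated 4, 8 and 24 h at 37 °C with agitation. Analysed by Tris–tricine gel/Western blot (6E10 antibody) and by uranyl acetate-stained TEM.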

The nature of series [5]: TEAC assay with cell lysates. The class given is biochemical. To be noted: M17 human neuroblastoma cell lysates, relative to Trolox. The essentials:
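M17 cells grown in 1:1 MEM/F12K with 10% FBS and penicillin/streptomycin to 80–90% confluence. Washed and harvested in cold PBS, pelleted, then sonicated on ice in 5 mM potassium phosphate pH 7.4 (0.9% NaCl, 0.1% glucose) and cleared at 10 000g, 4 °C. Supernatant mixed with test compound (0.045–0.330 mM), metmyoglobin, ABTS and H2O2; 5 min at room temperature; A750 read. TEAC taken as slope ratio versus Trolox; triplicate.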

Series [6] addresses Aβ40/Aβ42 (Homo sapiens, UniProt P05067). As to the kind of experiment: Aβ aggregation inhibition experiment. The class given is biochemical. Conditions: Aβ 25 µM. A digest of the protocol: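 Aβ stock made in 1% NH4OH, diluted with ddH2O and quantified by A280. Test compound (50 µM, 1% DMSO) added with or without CuCl2/ZnCl2 (25 µM), 37 °C, constant agitation, 4, 8, 24 h. Read by 10–20% Tris–tricine gel, nitrocellulose transfer, anti-Aβ 6E10 Western blot, and TEM.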

Series [7] can be described thus: In vitro metabolic stability, human liver microsomes. The class given is in vitro ADME. The essentials: (§2)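 Liver microsomes incubated with test compound at 1 µM, 37 °C, with ketanserin as reference compound; half-life (t1/2) determined.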
Background: Liver microsomes are a subcellular fraction often used to study metabolism.

The nature of series [8]: Trolox equivalent antioxidant capacity. It is filed as biochemical. To be noted: ABTS cation radicals in EtOH, factor.
A short description of series [9]: UV-vis variable-pH titration. To be noted: for pKa: Acidity constant (pKa), pH range 2–8. The class given is physicochemical. The essentials:
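Test compound (50 µM) in 100 mM NaCl, 10 mM NaOH (pH 12) titrated with small HCl aliquots, recording at least 30 UV–vis spectra over pH 2–8. Acidity constants fitted from the spectra; speciation diagram modelled to give the species distribution at pH 7.4.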

Series [10] in a line: 2-Deoxyribose assay. It is filed as biochemical. To be noted: ligand 125 µM, CuCl2 10 µM, absence and presence of Aβ (freshly prepared and aggregated).
Series [11] is described as follows: In vitro metabolic stability, rat liver microsomes. The class given is in vitro ADME. The essentials: as §2
The target in series [12] is Aβ42 (Homo sapiens, UniProt P05067). The series can be described thus: Ion mobility-mass spectrometry of early Aβ42 oligomerization. It is filed as biochemical. To be noted: IM–MS. A digest of the protocol: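 Lyophilized Aβ42 dissolved in 10 mM ammonium acetate, pH 7.4, to a final peptide concentration of 10 µM. Analysed by ion mobility on a traveling-wave Q-TOF mass spectrometer.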

A short description of series [13]: Brain uptake study. The class given is in vivo, male CD1 mice. Conditions: male, CD1, mouse, oral, 10 mg/kg. The essentials:
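Single 10 mg/kg oral gavage dose in sterile water to male CD1 mice, n = 3. Blood was drawn 5 min post-dose by retro-orbital or cardiac puncture into K2EDTA. Plasma was spun at 2000g for 5 min at 4 °C. Samples underwent protein precipitation and LC-MS/MS; LLOQ 1 ng/mL plasma, 4 ng/mL brain.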

For series [14], the system named is N2aAPPswe or N2a cells. The series can be described thus: Cell viability by MTT assay, Aβ- or metal-Aβ-induced toxicity. The class given is cell-based, murine. To be noted: 10 µM, 24 h, both N2a and N2aAPPswe cells. The essentials: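 Cells kept at 37 °C under 5% CO2 and seeded at 15 000 cells/well. Given CuCl2 or ZnCl2 (10 µM) plus test compound (10 µM final, 1% DMSO) for 24 h. MTT was added for 4 h at 37 °C and formazan dissolved overnight in acidic DMF/SDS. Absorbance read at 600 nm; viability expressed relative to DMSO-only cells; n = 3.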
In general terms: Tetrazolium dyes change colour on reduction, which living cells bring about.

A short description of series [15]: In vitro metabolic stability, mouse liver microsomes. It is filed as in vitro ADME. A digest of the protocol:
as §2

Series [16] is described as follows: Metal selectivity competition experiments by UV-vis. The class given is binding. To be noted: stoichiometric ratios; 50 µM ligand, pH 7.4. The essentials:
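Ligand at 50 µM (1% DMSO) in Chelex-treated 20 mM HEPES, pH 7.4, 150 mM NaCl. It was first given 1 or 20 equiv of MgCl2, CaCl2, MnCl2, FeCl2, CoCl2, NiCl2 or CuCl2, then ZnCl2 (50 µM). Fe(II) samples were kept anaerobic by N2 purge. UV–vis spectra were recorded after 5 min at room temperature.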

Chain of Aβ40/Aβ42 (P05067 672-711 limits assumed): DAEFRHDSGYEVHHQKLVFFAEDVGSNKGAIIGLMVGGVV
Chain of Aβ42 (P05067 672-713): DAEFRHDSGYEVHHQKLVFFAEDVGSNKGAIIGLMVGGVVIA

Regarding `Nc1cccc2ccc(CO)nc12` [Compound 1, (8-aminoquinolin-2-yl)methanol, reference compound], the “Dissociation constant (Kd) with Zn(II)” value in [1] was “micromolar range”. The “−logPe” value in series [2] was 4.70 (±0.01). Further, the “Dissociation constant (Kd) with Cu(II)” value in series [3] is recorded as “micromolar range”. Further, the “Effect on preformed metal-free and metal-treated Aβ aggregates” value in series [4] was “no discernible difference”. For the same molecule, the “Antioxidant capacity (TEAC value) in cell lysates” value (shortened to “Antioxidant capacity (TEAC value)”) in series [5] came to 0.86 ± 0.10.

On to `CN(C)c1ccc(O)cc1` [DAP, 4-(dimethylamino)phenol, reference compound], for which the “Effect on Zn(II)-triggered Aβ aggregation” value in series [6] (ZnCl2 25 µM, compound 50 µM, pH 7.4) was “influenced Zn(II)-triggered Aβ aggregation, similar to ML”.

Broadly, the half-life is the time needed for the level to fall by half in the phase considered. The term pKa denotes the pH at which an ionisable group is half protonated. Take `CN(C)c1ccc(O)c(CNc2cccc3ccc(CO)nc23)c1` [ML, 4-(dimethylamino)-2-(((2-(hydroxymethyl)quinolin-8-yl)-amino)-methyl)phenol]: the half-life at 1 µM in series [7], in [11] and in series [15] was under 30 min each time. Further, the “Dissociation constant (Kd) with Zn(II)” value in series [1] is reported as “nanomolar range”. For the same molecule, the “Free radical scavenging (TEAC) in solution relative to DAP, 1 and Trolox” value in series [8] was “ca. 2.6”. Further, in [2], the “−logPe” value was 4.49 (±0.01). Also, the pKa was 2.63 in series [9] (first of three printed), 3.97 in series [9] (second of three printed) and 6.23 in [9] (third of three printed). Also, in series [9] (pH 7.4, solution speciation diagram based on the acidity constants), the “Neutral form at physiological pH” value is on record as “ca. 94%”. Also, the “Dissociation constant (Kd) with Cu(II)” value in series [3] is recorded as “picomolar range”. Moreover, the “Effect on preformed metal-free and metal-treated Aβ aggregates” value in series [4] is “could transform preformed aggregates into relatively smaller, amorphous conformations”. The “Copper-mediated generation of hydroxyl radicals” value in series [10] was “significantly reduced”. The “Inhibition of Aβ42 dodecamer formation” value in series [12] (1:5 mixture of Aβ42 and ML) is reported as “completely”. Moreover, the “Inhibition of Aβ42 hexamer formation” value in series [12] (1:5 mixture of Aβ42 and ML) is recorded as “partially”. Moreover, the “Disaggregation of preformed Aβ42 dodecamers” value in series [12] (Aβ42 on ice ca. 4 h, then ML added (1:5)) is listed as “disaggregates preformed dodecamers”. Moreover, the concentration at 5 min in [13] (brain) was found to be 14.3 ± 4 ng/g; in [13] (plasma), 5.91 ± 1.24 ng/mL. The “Effect on metal-induced Aβ aggregation” value in [6] (CuCl2 or ZnCl2 25 µM, compound 50 µM, 37 °C) is on record as “noticeable effects on the modulation of metal-induced Aβ aggregation”. In addition, the “Effect on metal-free Aβ40/Aβ42 aggregation” value in series [6] (compound 50 µM, 4, 8, 24 h, 37 °C) is “could direct the production of Aβ species with a wide range of MW”. The “Cell survival, compound with and without metal ions (no Aβ)” value in series [14] is reported as “ca. 85%”. For the same molecule, the “Antioxidant capacity (TEAC value)” value in series [5] is given as 1.41 ± 0.15. For the same molecule, the “Selectivity toward Zn(II) over other divalent metal ions” value in [16] is given as “relatively selective for Zn(II) over Mg(II), Ca(II), or Mn(II)”.

`Cc1c(C)c2c(c(C)c1O)CCC(C)(C(=O)O)O2` (stereo not drawn) [Trolox, 6-hydroxy-2,5,7,8-tetramethylchroman-2-carboxylic acid]: in [5], the “Antioxidant capacity (TEAC value)” value is 1.00 ± 0.08.
